From ChEMBL document CHEMBL1150803, “Absence of a universal mechanism of mitochondrial toxicity by nucleoside analogs” (Antimicrob Agents Chemother, 2007)

How the values were obtained:
[1] = Toxicity in human HepG2/C3A cells assessed as induction of cell death at 10 to 50 uM after 4 to 14 days; format: cell-based
Method in brief: (§1)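 LIVE/DEAD flow cytometry: harvested cells in PBS with 100 nM calcein AM and 8 μM ethidium homodimer 1, 30 min at 37°C in the dark, 488 nm excitation. After debris gating, dead cells are those high in ethidium homodimer and low in calcein, counted per 10,000 events. HepG2 were exposed 4, 10 or 14 days; H9c2 12 days. Compared with time-matched control.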

[2] = Toxicity against human HepG2/C3A cells assessed as metabolic alterations at 10 to 50 uM after 4 to 14 days by SRB assay; format: cell-based
[3] = Toxicity against human HepG2/C3A cells assessed as reduction in mitochondrial DNA copy numbers at 10 uM after 4 to 14 days relative to control; format: cell-based; design: scale not given: the % may be the effect or the level left
Method in brief: (§2)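 HepG2/C3A cells were grown in MEM with pyruvate and 10% FBS. Drug in PBS was replenished every 2 days for 4, 10 or 14 days. DNA was extracted and quantified by real-time SYBR Green PCR with 0.5 μM of each primer and 2 mM MgCl2. Output is the cytochrome b/pyruvate kinase gene copy ratio (mtDNA/nDNA), compared with time-matched control. Mean of three experiments.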

[4] = Toxicity against human HepG2/C3A cells assessed as reduction in mitochondrial DNA copy numbers at 50 uM after 4 to 14 days relative to control; format: cell-based; design: scale not given: the % may be the effect or the level left; method in brief: as §2
[5] = system: H9c2; assay: Toxicity in rat […] cells assessed as induction of cell death at 10 to 50 uM after 4 to 14 days
[6] = system: H9c2; assay: Toxicity against rat H9c2 cells assessed as metabolic alterations at 10 to 50 uM after 4 to 14 days by SRB assay; details: h9c2, 50 µM
[7] = system: H9c2; assay: Toxicity against rat H9c2 cells assessed as inhibition of cell proliferation at 10 to 50 uM after 4 to 14 days by SRB assay; details: h9c2, 50 µM
[8] = Toxicity against human HepG2/C3A cells assessed as inhibition of cell proliferation at 10 to 50 uM after 6 days by SRB assay
[9] = system: H9c2; assay: Toxicity against rat H9c2 cells assessed as reduction in mitochondrial DNA copy numbers at 10 uM after 12 days relative to control; design: scale not given: the % may be the effect or the level left; details: h9c2, 288 h
[10] = Toxicity against human […] cells assessed as reduction in mitochondrial DNA copy numbers at 0.5 ug/ml after 6 days relative to control; format: cell-based; design: scale not given: the % may be the effect or the level left; details: hepg2/c3a, 144 h
[11] = Toxicity in human HepG2/C3A cells assessed as cell viability at 0.5 ug/ml after 10 days; format: cell-based
Method in brief: (§3)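 HepG2/C3A cells were cultured with 0.5 µg/ml EtBr for 10 or 14 days. Harvested cells were stained with 100 nM calcein AM and 8 µM ethidium homodimer 1 for 30 min at 37°C in the dark, then analysed by flow cytometry at 488-nm excitation. Dead cells (high ethidium homodimer, low calcein) were counted per 10,000 events after debris gating.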

[12] = Toxicity in human HepG2/C3A cells assessed as cell viability at 0.5 ug/ml after 14 days; format: cell-based; method in brief: as §3
[13] = Toxicity against human HepG2/C3A cells assessed as inhibition of cell proliferation at 0.5 ug/ml after 6 days by SRB assay; format: cell-based; details: 144 h
Method in brief: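 Cells were seeded at about 2,500/well in 12-well plates and cultured with 0.5 µg/ml EtBr for 6 days. They were fixed overnight in methanol with 1% acetic acid at −10°C and stained 1 h with 0.5% SRB. Bound dye was eluted with 10 mM Tris pH 10 and absorbance read at 540 nm. Three experiments were run.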

[14] = Toxicity against human HepG2/C3A cells assessed as elevation of lactate levels at 0.5 ug/ml after 6 days by NAD+ reduction assay; format: cell-based; details: 144 h
Method in brief: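 Cells were exposed to 0.5 µg/ml EtBr for 6 days in 12-well plates seeded at about 2,500 cells/well, with drug in PBS replenished at medium changes. Medium was deproteinised with TCA. Lactate was measured as NADH at 340 nm after 30 min at room temperature in glycine-hydrazine buffer pH 9.2 with NAD+ and lactate dehydrogenase. Results are nmol/well normalised to SRB absorbance, from three experiments.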

[15] = Toxicity against human HepG2/C3A cells assessed as increase in mitochondrial superoxide production at 0.5 ug/ml after 4 to 14 days by flow cytometry; format: cell-based
Method in brief: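 HepG2/C3A cells were cultured in MEM with 10% FBS with 0.5 µg/ml EtBr for 4, 10 and 14 days, with medium changed every 2 days. Attached cells were loaded with 5 µM MitoSOX Red in HBSS with Ca/Mg for 10 min at 37°C in the dark, then trypsinised. Flow cytometry used 488-nm excitation and 530/30 emission; the value is the geometric mean fluorescence of 10,000 cells.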

[16] = Toxicity against human HepG2/C3A cells assessed as reduction in mitochondrial DNA copy numbers at 0.5 ug/ml after 4 days relative to control; format: cell-based; design: scale not given: the % may be the effect or the level left; details: 96 h
Method in brief: (§4)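 DNA was extracted after 0.5 µg/ml EtBr exposure: H9c2 at 12 days (pre-kept 7 days in 1% FBS plus 10 nM retinoic acid), HepG2/C3A at 4, 10 and 14 days. SYBR real-time PCR used 0.5 µM primers and 2 mM MgCl2. Copy numbers came from purified-product standards, reported as cytochrome b/pyruvate kinase ratio versus control.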

[17] = Toxicity against human HepG2/C3A cells assessed as reduction in mitochondrial DNA copy numbers at 0.5 ug/ml after 10 days relative to control; format: cell-based; design: scale not given: the % may be the effect or the level left; details: 240 h; method in brief: as §4
[18] = Toxicity against human HepG2/C3A cells assessed as reduction in mitochondrial DNA copy numbers at 0.5 ug/ml after 14 days relative to control; format: cell-based; design: scale not given: the % may be the effect or the level left; details: 336 h; method in brief: as §4
[19] = Toxicity against human HepG2/C3A cells assessed as inhibition of cell proliferation at 50 uM after 6 days by SRB assay; format: cell-based; details: 144 h
Method in brief: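 Cells were seeded at about 2,500 per well and exposed to drug for 6 days. They were fixed overnight at −10°C in methanol with 1% acetic acid, stained with 0.5% SRB in 1% acetic acid for 1 h at room temperature, and the dye eluted with 10 mM Tris pH 10. Result is dilution-adjusted absorbance at 540 nm, mean of three experiments.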

[20] = Toxicity against human HepG2/C3A cells assessed as induction of cell death at 5 uM after 14 days; format: cell-based; details: 336 h; method in brief: as §1
[21] = Toxicity against human HepG2/C3A cells assessed as reduction in mitochondrial DNA copy numbers at 1 uM after 4 days relative to control; format: cell-based; design: scale not given: the % may be the effect or the level left; details: 96 h; method in brief: as §2
[22] = Toxicity against human HepG2/C3A cells assessed as reduction in mitochondrial DNA copy numbers at 5 uM after 4 days relative to control; format: cell-based; design: scale not given: the % may be the effect or the level left; details: 96 h; method in brief: as §2
[23] = Toxicity against human HepG2/C3A cells assessed as reduction in mitochondrial DNA copy numbers at 1 uM after 14 days relative to control; format: cell-based; design: scale not given: the % may be the effect or the level left; details: 336 h; method in brief: as §2
[24] = Toxicity against human HepG2/C3A cells assessed as reduction in mitochondrial DNA copy numbers at 5 uM after 14 days relative to control; format: cell-based; design: scale not given: the % may be the effect or the level left; details: 336 h; method in brief: as §2
[25] = system: H9c2; assay: Toxicity in rat H9c2 cells assessed as effect on cell viability at 5 uM after 6 days; details: h9c2, 144 h
[26] = system: H9c2; assay: Toxicity in rat H9c2 cells assessed as effect on cell viability at 1 to 5 uM after 12 days; details: h9c2, 288 h
[27] = system: H9c2; assay: Toxicity against rat H9c2 cells assessed as reduction in mitochondrial DNA copy numbers at 1 to 5 uM after 12 days relative to control; details: h9c2, 288 h
[28] = Toxicity in human HepG2/C3A cells assessed as induction of cell death at 10 uM after 4 days; format: cell-based; details: 96 h; method in brief: as §1
[29] = Toxicity in human HepG2/C3A cells assessed as induction of cell death at 50 uM after 4 days; format: cell-based; details: 96 h; method in brief: as §1
[30] = Toxicity in human HepG2/C3A cells assessed as induction of cell death at 50 uM after 10 days; format: cell-based; details: 240 h; method in brief: as §1
[31] = Toxicity in human HepG2/C3A cells assessed as induction of cell death at 50 uM after 14 days; format: cell-based; details: 336 h; method in brief: as §1
[32] = Toxicity against human HepG2/C3A cells assessed as elevation of lactate levels at 10 uM after 6 days by NAD+ reduction assay; format: cell-based; details: 144 h
Method in brief: (§5)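 Cells were seeded at about 2,500 per well and exposed 6 days; H9c2 were retinoic-acid-conditioned in 1% FBS. Medium was deproteinized with ice-cold 10% TCA. Lactate was read by LDH-catalyzed NAD+ reduction in 0.2 M glycine-hydrazine pH 9.2 with 0.6 mg/ml NAD+ and 17 U/ml LDH, 30 min at room temperature, absorbance 340 nm. Result is nmol/well normalized to SRB absorbance.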

[33] = Toxicity against human HepG2/C3A cells assessed as elevation of lactate levels at 50 uM after 6 days by NAD+ reduction assay; format: cell-based; details: 144 h; method in brief: as §5
[34] = Toxicity against human HepG2/C3A cells assessed as increase in mitochondrial superoxide production at 50 uM by flow cytometry; format: cell-based
Method in brief: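 Flask-grown cells were loaded with 5 μM MitoSOX Red in HBSS with Ca/Mg for 10 min at 37°C in the dark, trypsinized, and analyzed by flow cytometry (488 nm excitation, 530/30 emission). Result is the geometric mean fluorescence of 10,000 cells. HepG2 were sampled on days 4, 10 and 14; H9c2 on day 12. Compared with time-matched control.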

[35] = Toxicity against human HepG2/C3A cells assessed as effect on mitochondrial DNA copy numbers at 50 uM after 4 days; format: cell-based; details: 96 h; method in brief: as §2
[36] = Toxicity against human HepG2/C3A cells assessed as effect on mitochondrial DNA copy numbers at 50 uM after 10 days; format: cell-based; details: 240 h; method in brief: as §2
[37] = system: H9c2; assay: Toxicity in rat H9c2 cells assessed as induction of cell death at 50 uM after 12 days; details: h9c2, 288 h
[38] = system: H9c2; assay: Toxicity against rat H9c2 cells assessed as effect on mitochondrial DNA copy numbers after 12 days; details: h9c2, 288 h
[39] = system: H9c2; assay: Toxicity against rat H9c2 cells assessed as elevation of lactate levels at 10 uM after 6 days by NAD+ reduction assay; details: h9c2, 144 h
[40] = system: H9c2; assay: Toxicity against rat H9c2 cells assessed as elevation of lactate levels at 50 uM after 6 days by NAD+ reduction assay; details: h9c2, 144 h
[41] = system: H9c2; assay: Toxicity against rat H9c2 cells assessed as increase in mitochondrial superoxide production at 50 uM by flow cytometry; details: h9c2, 50 µM

Question: What does the source list for O=c1[nH]cnc2c1ncn2[C@H]1CC[C@@H](CO)O1 [DIDANOSINE]?
Answer: Activity [1]: Non-toxic; Activity [2]: Non-toxic; Activity [3]: 80%; Activity [4]: 50%; Activity [5]: Non-toxic; Activity [6]: Non-toxic; Activity [7]: Non-toxic; Activity [8]: Non-toxic; Activity [9]: 60%

Question: What does the source list for CC[n+]1c(-c2ccccc2)c2cc(N)ccc2c2ccc(N)cc21.[Br-] [HOMIDIUM BROMIDE]?
Answer: Activity [10]: 16%; viability at 240 h, 0.5 ug/ml [11]: > 80%; viability at 336 h, 0.5 ug/ml [12]: > 80%; Activity [13]: Toxic; Activity [14]: Toxic; Activity [15]: Toxic; Activity [16]: 16%; Activity [17]: 10%; Activity [18]: 4%

Question: Which Activity [19] does the source give for Nc1ccn([C@H]2CC[C@@H](CO)O2)c(=O)n1 [ZALCITABINE] here?
Answer: Non-toxic

Question: What about the Activity [20] of the same compound?
Answer: Toxic

Question: What about the Activity [21] of the same compound?
Answer: 15%

Question: What about the Activity [22] of the same compound?
Answer: 11%

Question: And the Activity [23]?
Answer: 1%

Question: And the Activity [24]?
Answer: 1%

Question: What about the Activity [25] of the same compound?
Answer: Non-toxic

Question: What about the Activity [26] of the same compound?
Answer: Non-toxic

Question: And the Activity [27]?
Answer: Non-toxic

Question: For Cc1cn([C@H]2C[C@H](N=[N+]=[N-])[C@@H](CO)O2)c(=O)[nH]c1=O [ZIDOVUDINE], which Activity [28] is on record?
Answer: Toxic

Question: And the Activity [29]?
Answer: Toxic

Question: And the Activity [30]?
Answer: Toxic

Question: And the Activity [31]?
Answer: Toxic

Question: And the Activity [19]?
Answer: Toxic

Question: And the Activity [32]?
Answer: Toxic

Question: What about the Activity [33] of the same compound?
Answer: Toxic

Question: What about the Activity [34] of the same compound?
Answer: Toxic

Question: And the Activity [35]?
Answer: Toxic

Question: What about the Activity [36] of the same compound?
Answer: Toxic

Question: And the Activity [37]?
Answer: Non-toxic

Question: What about the Activity [38] of the same compound?
Answer: Non-toxic

Question: What about the Activity [39] of the same compound?
Answer: Toxic

Question: And the Activity [40]?
Answer: Toxic

Question: And the Activity [41]?
Answer: Non-toxic
